Source: ChEMBL document CHEMBL3792296, “Synthesis and antiproliferative activity of 9-benzylamino-6-chloro-2-methoxy-acridine derivatives as potent DNA-binding ligands and topoisomerase II inhibitors” (Eur J Med Chem, 2016)
Calls of active or inactive are those of the source. No cut-off for these calls is given here.

How the values were obtained:
A549 [1] = test: Antiproliferative activity against human A549 cells after 48 hrs by MTT assay; type: functional, cell-based; conditions: A549, 48 h
How it was run: (§1)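 MTT assay: cells seeded at 4-8 × 10³ per well, incubated overnight at 37 °C in 5% CO₂, then given fresh medium with graded compound concentrations or equal DMSO for 48 h. MTT (5 mg/mL solution) added for a further 4 h, formazan dissolved in DMSO, absorbance read at 490 nm. Six cancer cell lines tested.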

CCRF-CEM = test: Antiproliferative activity against human CCRF-CEM cells after 48 hrs by MTT assay; type: functional, cell-based; how it was run: as §1
MCF7 = test: Antiproliferative activity against human MCF7 cells after 48 hrs by MTT assay; type: functional, cell-based; conditions: MCF7, 48 h; how it was run: as §1
Calf thymus DNA = test: Binding affinity to calf thymus DNA after 5 mins by UV-vis spectrophotometry; type: nucleic-acid assay; conditions: Bos taurus
How it was run: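 ctDNA at 0-44 µM is added to compound at 10 µM final in Tris-HCl buffer (pH 7.4). UV-vis absorption spectra are recorded after 5 min standing. The binding constant K_b is taken from a plot of absorption data against DNA concentration.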

[2] = Antiproliferative activity against human HCT116 cells after 48 hrs by MTT assay; type: functional, cell-based; conditions: HCT-116, 48 h; how it was run: as §1
HeLa = test: Antiproliferative activity against human HeLa cells after 48 hrs by MTT assay; type: functional, cell-based; how it was run: as §1
[3] = molecular target: DNA topoisomerase 2-alpha (Homo sapiens) (UniProt P11388); test: Inhibition of human recombinant topoisomerase 2-alpha expressed in Escherichia coli assessed as reduction in enzyme-mediated relaxation of supercoiled pBR322 DNA at 10 to 50 uM after 10 to 15 mins by agarose gel electrophoresis
Chain of DNA topoisomerase 2-alpha (Homo sapiens) (P11388 whole entry): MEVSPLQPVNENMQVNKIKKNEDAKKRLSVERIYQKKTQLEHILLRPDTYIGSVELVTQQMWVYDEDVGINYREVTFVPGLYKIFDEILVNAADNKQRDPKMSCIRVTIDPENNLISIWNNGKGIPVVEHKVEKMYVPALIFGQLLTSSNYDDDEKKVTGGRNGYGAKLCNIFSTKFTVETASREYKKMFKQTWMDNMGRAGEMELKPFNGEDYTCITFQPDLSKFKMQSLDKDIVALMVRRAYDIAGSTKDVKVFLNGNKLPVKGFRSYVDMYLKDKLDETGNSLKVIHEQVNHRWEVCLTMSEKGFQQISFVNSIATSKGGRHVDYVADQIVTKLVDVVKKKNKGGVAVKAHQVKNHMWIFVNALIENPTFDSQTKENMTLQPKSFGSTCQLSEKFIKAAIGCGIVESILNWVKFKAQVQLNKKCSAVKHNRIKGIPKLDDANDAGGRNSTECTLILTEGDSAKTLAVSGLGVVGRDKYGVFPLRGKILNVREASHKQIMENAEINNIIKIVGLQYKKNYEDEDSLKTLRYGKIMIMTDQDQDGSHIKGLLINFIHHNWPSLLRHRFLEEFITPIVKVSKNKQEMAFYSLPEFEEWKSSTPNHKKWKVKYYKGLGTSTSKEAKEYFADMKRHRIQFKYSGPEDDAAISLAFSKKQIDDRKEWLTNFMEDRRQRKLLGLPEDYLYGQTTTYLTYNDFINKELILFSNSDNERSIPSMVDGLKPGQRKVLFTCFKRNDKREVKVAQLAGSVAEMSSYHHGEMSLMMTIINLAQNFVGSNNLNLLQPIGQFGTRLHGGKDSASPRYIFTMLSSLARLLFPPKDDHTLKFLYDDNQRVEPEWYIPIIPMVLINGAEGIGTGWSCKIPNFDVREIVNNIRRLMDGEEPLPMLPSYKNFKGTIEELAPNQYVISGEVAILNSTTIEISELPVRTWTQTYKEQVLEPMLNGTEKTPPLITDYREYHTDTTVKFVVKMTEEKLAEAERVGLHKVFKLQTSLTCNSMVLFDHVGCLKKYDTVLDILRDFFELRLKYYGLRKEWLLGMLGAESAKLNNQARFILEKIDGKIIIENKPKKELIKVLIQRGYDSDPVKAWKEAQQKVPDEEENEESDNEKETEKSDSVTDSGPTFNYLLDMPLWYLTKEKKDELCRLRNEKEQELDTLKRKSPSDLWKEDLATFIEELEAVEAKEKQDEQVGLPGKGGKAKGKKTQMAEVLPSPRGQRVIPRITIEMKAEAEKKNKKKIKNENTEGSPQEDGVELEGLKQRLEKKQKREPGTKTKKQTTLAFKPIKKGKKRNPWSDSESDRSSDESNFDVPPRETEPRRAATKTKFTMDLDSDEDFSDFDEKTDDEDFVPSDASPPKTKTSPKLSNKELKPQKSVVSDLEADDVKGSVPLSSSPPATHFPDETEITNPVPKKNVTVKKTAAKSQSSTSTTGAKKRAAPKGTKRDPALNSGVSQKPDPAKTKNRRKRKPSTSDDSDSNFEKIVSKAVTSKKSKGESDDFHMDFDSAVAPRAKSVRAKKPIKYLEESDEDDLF
How it was run: (§2)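 Relaxation of 500 ng supercoiled pBR322 by 1 unit human Topo I or Topo IIα, with or without compound, in 20 µL reaction buffer at 37 °C for 10-15 min. Reactions stopped with loading buffer, run on 0.8% agarose in TAE at 80 V for 30 min. Gels stained with ethidium bromide 2.5 µg/mL and viewed under UV.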

A549 [4] = test: Induction of DNA damage in human A549 cells assessed as tail DNA at 10 uM after 24 hrs by propidium iodide staining based comet assay (reference value: 0.02%); type: cell-based
How it was run: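 Alkaline comet assay. About 10⁵ A549 cells per well incubated 12 h, then treated 24 h in serum-free medium against a DMSO control. Cells embedded in low-melting agarose, lysed 2 h, alkaline-unwound 0.5 h at 4 °C, electrophoresed at 300 mA for 25 min in the dark. Slides neutralized, PI-stained, 50 random cells scored for % tail DNA.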

[5] = molecular target: DNA topoisomerase 2-alpha (Homo sapiens) (UniProt P11388); test: Inhibition of human recombinant topoisomerase 2-alpha expressed in Escherichia coli assessed as reduction in enzyme-mediated relaxation of supercoiled pBR322 DNA at 100 uM after 10 to 15 mins by agarose gel electrophoresis; how it was run: as §2
[6] = molecular target: T1, DNA topoisomerase 1 (Homo sapiens) (UniProt P11387); test: Inhibition of human topoisomerase 1 assessed as reduction in enzyme-mediated relaxation of supercoiled pBR322 DNA at 50 to 100 uM after 10 to 15 mins by agarose gel electrophoresis; how it was run: as §2
T1 sequence (whole entry): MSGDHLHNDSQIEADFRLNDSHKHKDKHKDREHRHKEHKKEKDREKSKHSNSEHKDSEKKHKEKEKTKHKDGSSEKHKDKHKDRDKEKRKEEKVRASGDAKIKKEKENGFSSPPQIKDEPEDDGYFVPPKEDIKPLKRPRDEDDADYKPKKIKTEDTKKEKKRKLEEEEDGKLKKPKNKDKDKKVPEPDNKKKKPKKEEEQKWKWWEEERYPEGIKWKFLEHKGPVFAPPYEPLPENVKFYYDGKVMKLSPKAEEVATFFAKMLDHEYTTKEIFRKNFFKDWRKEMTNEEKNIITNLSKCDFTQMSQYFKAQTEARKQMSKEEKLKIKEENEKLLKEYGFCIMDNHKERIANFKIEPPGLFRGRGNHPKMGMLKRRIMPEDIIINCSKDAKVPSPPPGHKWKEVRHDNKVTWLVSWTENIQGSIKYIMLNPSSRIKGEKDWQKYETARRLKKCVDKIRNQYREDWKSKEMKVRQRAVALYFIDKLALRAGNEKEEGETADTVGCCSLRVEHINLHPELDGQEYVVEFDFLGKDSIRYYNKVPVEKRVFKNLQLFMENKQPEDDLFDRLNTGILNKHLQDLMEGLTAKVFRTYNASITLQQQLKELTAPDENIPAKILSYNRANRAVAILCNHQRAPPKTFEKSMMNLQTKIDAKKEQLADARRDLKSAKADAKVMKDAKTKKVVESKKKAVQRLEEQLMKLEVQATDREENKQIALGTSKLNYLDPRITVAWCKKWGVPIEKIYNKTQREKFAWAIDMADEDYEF

IC50 (A549 [1])	inhibition [5]	Structure (SMILES)	further results
5960 nM	–	COc1cc(NS(C)(=O)=O)ccc1Nc1c2ccccc2nc2ccccc12 [AMSACRINE]	IC50 (CCRF-CEM): 180 nM; IC50 (MCF7): 26.8 µM; Kb (Calf thymus DNA): 1.36 ×10⁵ /M; IC50 [2]: 930 nM; IC50 (HeLa): 0.34 µM
3820 nM	–	COc1cc([C@@H]2c3cc4c(cc3[C@@H](O[C@@H]3O[C@@H]5CO[C@@H](C)O[C@H]5[C@H](O)[C@H]3O)[C@H]3COC(=O)[C@H]23)OCO4)cc(OC)c1O [ETOPOSIDE]	IC50 (CCRF-CEM): 120 nM; inhibition [3]: Active; Activity (A549 [4]): 46.7%; IC50 [2]: 6030 nM; IC50 (HeLa): 41.2 µM
720 nM	Active	COc1ccc2nc3cc(Cl)ccc3c(NCc3ccc(OC(F)F)cc3)c2c1	IC50 (CCRF-CEM): 6870 nM; IC50 (MCF7): 9.95 µM; inhibition [3]: Active; IC50 [2]: 1160 nM; IC50 (HeLa): 4.41 µM
950 nM	Active	COc1ccc2nc3cc(Cl)ccc3c(NCc3ccc(OC)c(F)c3)c2c1	IC50 (CCRF-CEM): 3080 nM; IC50 (MCF7): 7.6 µM; inhibition [3]: Active; IC50 [2]: 860 nM; IC50 (HeLa): 4.08 µM
2580 nM	Active	CCc1ccc(CNc2c3ccc(Cl)cc3nc3ccc(OC)cc23)cc1	inhibition [6]: Active
2180 nM	Active	COc1ccc2nc3cc(Cl)ccc3c(NCc3cc(OC)c(OC)c(OC)c3)c2c1	–
4640 nM	Active	COc1ccc2nc3cc(Cl)ccc3c(NCc3cccc(Cl)c3)c2c1	–
4190 nM	Active	COc1ccc2nc3cc(Cl)ccc3c(NCc3cccc(F)c3)c2c1	–
7030 nM	Active	COc1ccc2nc3cc(Cl)ccc3c(NCc3ccc(C(C)(C)C)cc3)c2c1	–
3260 nM	Active	COc1ccc2nc3cc(Cl)ccc3c(NCc3ccc(Br)cc3)c2c1	–
4200 nM	Active	COc1ccc2nc3cc(Cl)ccc3c(NCc3ccc(Cl)cc3)c2c1	–
6320 nM	Active	COc1ccc2nc3cc(Cl)ccc3c(NCc3ccccc3C(F)(F)F)c2c1	–
2560 nM	Active	COc1ccc2nc3cc(Cl)ccc3c(NCc3ccc(OC)c(OC)c3)c2c1	inhibition [6]: Active
1820 nM	Active	COc1ccc2nc3cc(Cl)ccc3c(NCc3cc(F)c(OC)c(F)c3)c2c1	–
90 nM	–	COc1cccc2c1C(=O)c1c(O)c3c(c(O)c1C2=O)C[C@@](O)(C(=O)CO)C[C@@H]3O[C@H]1C[C@H](N)[C@H](O)[C@H](C)O1 [DOXORUBICIN]	IC50 (CCRF-CEM): 52 nM; IC50 (MCF7): 0.81 µM; IC50 (HeLa): 0.78 µM
2820 nM	Active	COc1ccc2nc3cc(Cl)ccc3c(NCc3ccccc3F)c2c1	–
2630 nM	Active	COc1ccc2nc3cc(Cl)ccc3c(NCc3ccc(C)cc3)c2c1	–
9200 nM	Active	COc1cc(CNc2c3ccc(Cl)cc3nc3ccc(OC)cc23)cc(OC)c1	–
4050 nM	Active	COc1ccc2nc3cc(Cl)ccc3c(NCc3ccc(F)cc3)c2c1	inhibition [6]: Active
2220 nM	Active	COc1ccc2nc3cc(Cl)ccc3c(NCc3cccc(C)c3)c2c1	–
650 nM	Active	COc1ccc2nc3cc(Cl)ccc3c(NCc3ccc4c(c3)OCO4)c2c1	IC50 (CCRF-CEM): 2000 nM; IC50 (MCF7): 10.3 µM; inhibition [3]: Active; IC50 [2]: 1620 nM; IC50 (HeLa): 7 µM
6040 nM	Active	COc1ccc2nc3cc(Cl)ccc3c(NCc3ccc(C(F)(F)F)cc3)c2c1	–
> 25000 nM	Active	COc1ccc2nc3cc(Cl)ccc3c(NCc3ccc(F)c(F)c3)c2c1	–
3000 nM	Active	COc1ccc2nc3cc(Cl)ccc3c(NCc3ccccc3Br)c2c1	–
160 nM	Active	COc1ccc2nc3cc(Cl)ccc3c(NCc3cccc(C(F)(F)F)c3)c2c1	IC50 (CCRF-CEM): 5110 nM; IC50 (MCF7): 10.5 µM; inhibition [3]: Active; IC50 [2]: 760 nM; IC50 (HeLa): 10.1 µM
